Calls of active or inactive are those of the source. The rule behind the calls is not given here.
Experiments:
[1] = biological target: T1, C-C chemokine receptor type 4 (Homo sapiens, UniProt P51679); test: Displacement of [125I]MDC from human CCR4 expressed in HEK293 cells; assay type: cell-based
T1 sequence (P51679 whole entry): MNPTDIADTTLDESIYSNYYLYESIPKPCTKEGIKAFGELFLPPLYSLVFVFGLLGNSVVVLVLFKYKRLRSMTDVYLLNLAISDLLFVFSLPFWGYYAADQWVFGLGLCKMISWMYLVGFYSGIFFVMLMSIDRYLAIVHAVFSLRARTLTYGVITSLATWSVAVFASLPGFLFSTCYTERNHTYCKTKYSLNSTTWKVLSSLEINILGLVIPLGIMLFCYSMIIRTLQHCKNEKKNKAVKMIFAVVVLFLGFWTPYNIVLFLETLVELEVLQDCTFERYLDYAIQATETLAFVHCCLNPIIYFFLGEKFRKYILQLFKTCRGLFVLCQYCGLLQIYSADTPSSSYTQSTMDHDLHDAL

[2] = biological target: T2, C-C chemokine receptor type 4 (Mus musculus) (UniProt P51680); test: Inhibition of ovalbumin-induced eosinophil infiltration in BALB/c mouse allergic inflammation model at 5 mg/kg, po; assay type: functional, organism-based; set-up: dose 5 mg/kg
T2 sequence (whole entry): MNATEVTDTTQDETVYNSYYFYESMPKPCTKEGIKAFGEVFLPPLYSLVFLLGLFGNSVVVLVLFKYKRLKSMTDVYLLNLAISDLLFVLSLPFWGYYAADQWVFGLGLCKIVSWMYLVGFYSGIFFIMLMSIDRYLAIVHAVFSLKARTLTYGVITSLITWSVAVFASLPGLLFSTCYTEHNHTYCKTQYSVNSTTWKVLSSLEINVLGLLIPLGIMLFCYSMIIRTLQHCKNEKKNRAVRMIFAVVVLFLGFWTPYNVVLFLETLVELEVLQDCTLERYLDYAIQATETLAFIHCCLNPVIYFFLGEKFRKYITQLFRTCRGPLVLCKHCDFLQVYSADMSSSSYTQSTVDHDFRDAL
Method in brief: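 Mice previously immunized with ovalbumin; dexamethasone given orally at 5 mg/kg as reference control. Total leukocytes, total eosinophils and percent eosinophils counted in bronchoalveolar lavage fluid. Seven to eight mice per group; means ± SEM; significance versus vehicle group by ANOVA with Dunnett's test (p < 0.05).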

[3] = Carcinogenicity in SOS chromotest; assay type: ADME
[4] = biological target: CYP450 (isoform not stated) (Homo sapiens, UniProt P04798+P05177+P05181+P08684+P10632+P10635+P11509+P11712+P13584+P20813+P20815+P20853+P24462+P24903+P33260+P33261+P51589+P78329+P98187+Q02928+Q08477+Q16678+Q16696+Q5TCH4+Q6VVX0+Q7Z449+Q8TAV3+Q96SQ9+Q9HB55); test: Inhibition of CYP450; assay type: ADME
[5] = biological target: T1, C-C chemokine receptor type 4; test: Antagonist activity at human CCR4 expressed in CEMS529 cells assessed as effect on calcium mobilization; assay type: functional, cell-based
[6] = Toxicity in human immortalized hepatocytes; assay type: cell-based, Hepatocyte
[7] = Metabolic stability in human microsomes; assay type: ADME, Microsome
[8] = biological target: T2, C-C chemokine receptor type 4 (Mus musculus); test: Inhibition of ovalbumin-induced eosinophil infiltration in BALB/c mouse allergic inflammation model at 30 mg/kg, sc
[9] = biological target: T2, C-C chemokine receptor type 4 (Mus musculus); test: Inhibition of ovalbumin-induced eosinophil infiltration in sc dosed BALB/c mouse allergic inflammation model

| IC50 [1] [nM] | SMILES | further results |
| --- | --- | --- |
| 830 | CCN(CC)CCCC(C)Nc1ncc2c(ncn2Cc2ccc(Cl)cc2Cl)n1 (configuration not stated) |  |
| 80 | O=C([C@@H]1CCCN1)N1CCN(c2nc(NCc3ccc(Cl)cc3Cl)c3cccnc3n2)CC1 |  |
| 4900 | CCN(CC)CCCC(C)Nc1nc(NCc2ccc(Cl)cc2Cl)c2[nH]cnc2n1 (configuration not stated) |  |
| 1100 | CCN(CC)CCCC(C)Nc1nc(NCc2ccc(Cl)cc2Cl)c2c(ncn2CC)n1 (configuration not stated) |  |
| 280 | CCN(CC)CCCC(C)Nc1ccc2cnn(Cc3ccc(Cl)cc3Cl)c2n1 (configuration not stated) |  |
| 500 | CCN(CC)CCCC(C)Nc1nc(NCc2ccc(Cl)cc2Cl)c2ccccc2n1 (configuration not stated) |  |
|  | C[C@@H]1C[C@H]2[C@@H]3CCC4=CC(=O)C=C[C@]4(C)[C@@]3(F)[C@@H](O)C[C@]2(C)[C@@]1(O)C(=O)CO | Activity [2]: Active |
| 2600 | CCN(CC)CCCC(C)Nc1nc(NCc2ccc(Cl)cc2Cl)nc2ncn(CC)c12 (configuration not stated) |  |
| 280 | CCN(CC)C(C)CCCNc1nccc(NCc2ccc(Cl)cc2Cl)n1.N (configuration not stated) | Activity [3]: Non-toxic; IC50 [4]: > 1000 nM; IC50 [5]: 800 nM; IC50 [6]: > 40 µM; Stability [7]: 0.1 nmol/mg/min |
|  | O=C([C@@H]1CCCCN1)N1CCN(c2nc(NCc3ccc(Cl)cc3Cl)c3cccnc3n2)CC1 | Activity [8]: Active; ED50 [9]: 10 mg/kg; Stability [7]: 0.003 nmol/mg/min |
| 2100 | CCN(CC)CCCC(C)Nc1nc(NCc2ccc(Cl)cc2Cl)nc2nc[nH]c12 (configuration not stated) |  |
| 820 | CCN(CC)CCCC(C)Nc1ncc2ncn(Cc3ccc(Cl)cc3Cl)c2n1 (configuration not stated) |  |
| 1910 | CCN(CC)CCCC(C)Nc1nc(NCc2ccc(Cl)cc2Cl)nc2ccccc12 (configuration not stated) |  |
| 3600 | CCN(CC)CCCC(C)Nc1nc(NC)nc(NCc2ccc(Cl)cc2Cl)n1 (configuration not stated) |  |
| 140 | CCN(CC)CCCC(C)Nc1nc(NCc2ccc(Cl)cc2Cl)c2cccnc2n1 (configuration not stated) |  |

— ChEMBL document CHEMBL1146290, “Core exploration in optimization of chemokine receptor CCR4 antagonists” (Bioorg Med Chem Lett, 2007)
